A short description of series [1]: Clearance in Sprague-Dawley rat at 1 mg/kg, iv. It is filed as ADME, organism-based. Details: dose 1 mg/kg, route intravenous. To be noted: in vivo. In short, it runs like this:
(§1)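 PK in male Sprague-Dawley rats or male CD-1 mice. For iv, 1 mg/kg was given as a DMSO solution. For po, compound was given as a solution in the vehicle and at the dose named in each line, with MsOH-acidified vehicles at pH 2.0.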

Series [2] in a line: AUC in Sprague-Dawley rat at 2.5 mg/kg, po compound dosed in 1% Pluronic F68/1% HPMC/15% Captisol/83% H2O with MsOH at pH 2. It is filed as ADME, organism-based. More on the design: dose 2.5 mg/kg, route oral. To be noted: plasma. In short, it runs like this:
as §1

Series [3] is described as follows: Volume of distribution at steady state in Sprague-Dawley rat at 1 mg/kg, iv. It is filed as ADME, organism-based. More on the design: dose 1 mg/kg, route intravenous. As to conditions: in vivo, read-out: Vdss. In a few lines: as §1
Series [4] is described as follows: Mean residence time in Sprague-Dawley rat at 1 mg/kg, iv. Type of series: ADME, organism-based. More on the design: dose 1 mg/kg, route intravenous. As to conditions: in vivo. In short, it runs like this: as §1
Series [5] in a line: Oral bioavailability in Sprague-Dawley rat at 2.5 mg/kg compound dosed in 1% Pluronic F68/1% HPMC/15% Captisol/83% H2O with MsOH at pH 2. As to conditions: in vivo. It is filed as ADME, organism-based. In a few lines: as §1
Series [6] in a line: AUC in Sprague-Dawley rat at 2 mg/kg, po compound dosed in 1% Tween 80/99% OraPlus. It is filed as ADME, organism-based. To be noted: plasma. Details: dose 2 mg/kg, route oral. In short, it runs like this: as §1
Series [7] in a line: Oral bioavailability in Sprague-Dawley rat at 2 mg/kg compound dosed in 1% Tween 80/99% OraPlus. It is filed as ADME, organism-based. To be noted: in vivo. In short, it runs like this: as §1
Series [8] is described as follows: Oral bioavailability in Sprague-Dawley rat at 2.5 mg/kg compound dosed in 1% Tween 80/2% HPMC/97% H2O with MsOH at pH 2. Type of series: ADME, organism-based. To be noted: in vivo. In a few lines:
as §1

Series [9] is described as follows: AUC in Sprague-Dawley rat at 2.5 mg/kg, po compound dosed in 1% Tween 80/2% HPMC/97% H2O with MsOH at pH 2. Type of series: ADME, organism-based. Details: dose 2.5 mg/kg, route oral. As to conditions: plasma. In a few lines: as §1
Series [10] in a line: Intrinsic clearance in rat microsomes. It is filed as ADME, Microsome.
For series [11], the system named is Mus musculus. Description: Volume of distribution at steady state in CD1 mouse at 1 mg/kg, iv. It is filed as ADME, organism-based. More on the design: dose 1 mg/kg, route intravenous. To be noted: in vivo. In short, it runs like this: as §1
Series [12] deals with Mus musculus. Description: Mean residence time in CD1 mouse at 1 mg/kg, iv. As to conditions: in vivo. More on the design: dose 1 mg/kg, route intravenous. It is filed as ADME, organism-based. In short, it runs like this: as §1
A short description of series [13]: AUC in CD1 mouse at 2.5 mg/kg, po compound dosed in 1% Pluronic F68/1% HPMC/15% Captisol/83% H2O with MsOH at pH 2. It is filed as ADME, organism-based. More on the design: dose 2.5 mg/kg, route oral. As to conditions: plasma. In short, it runs like this: as §1
A short description of series [14]: Oral bioavailability in CD1 mouse at 2.5 mg/kg compound dosed in 1% Pluronic F68/1% HPMC/15% Captisol/83% H2O with MsOH at pH 2. Type of series: ADME, organism-based. To be noted: in vivo. In a few lines: as §1

In series [1], `Cc1ccc(C(=O)c2c(-c3ccccc3)n(C)n(-c3ccccc3)c2=O)c(N)c1-c1ccc2nc(N)sc2c1` showed a clearance of 50 mL/min/kg. Further, in series [2], the AUC was determined as 1 µM·h. Also, the Vd in series [3] is 6.5 L/kg. For the same molecule, the mean residence time (MRT) in series [4] came out at 2.2 h. In [5], this molecule registered a bioavailability of 67%.

`COc1cc2nccc(Oc3ccc(NC(=O)c4c(-c5ccccc5)n(C)n(-c5ccccc5)c4=O)nc3)c2cc1OC` had a clearance in series [1] of 1.17 mL/min/kg. For the same molecule, the Vd in [3] stood at 0.73 L/kg. The MRT in [4] worked out at 10.4 h. For the same molecule, the exposure (AUC) in series [6] was determined as 20.2 µM·h. This molecule also registered a bioavailability in series [7] of 50%.

In series [8], `CNc1ncc2cc(-c3cc(C(=O)c4c(-c5ccccc5)n(C)n(-c5ccccc5)c4=O)ccc3N)ccc2n1` gave a bioavailability of 18%. In series [1], this molecule had a clearance of 16.7 mL/min/kg. In [3], the Vd worked out at 0.56 L/kg. The mean residence time MRT in series [4] is 0.5 h. In series [9], this molecule gave an exposure (AUC) of 0.8 µM·h.

In turn, `CNc1ncc2c(Cl)c(-c3c(C)ccc(C(=O)c4c(-c5ccccc5)n(C)n(-c5ccccc5)c4=O)c3N)ccc2n1` showed a clearance in [1] of 8.33 mL/min/kg. For the same molecule, the AUC in [2] stood at 3.7 µM·h. In series [3], the Vd is 2.7 L/kg. For the same molecule, in series [4], the mean residence time MRT was 5.5 h. Moreover, the bioavailability in series [5] worked out at 49%.

As to `CNc1ncc2cc(-c3c(C)ccc(C(=O)c4c(-c5ccccc5)n(C)n(-c5ccccc5)c4=O)c3N)ccc2n1`, the microsomal CLint in [10] was determined as 29 µL/min/mg.

With `CNc1ncc2c(F)c(-c3c(C)ccc(C(=O)c4c(-c5ccccc5)n(C)n(-c5ccccc5)c4=O)c3N)ccc2n1`, in [1], the clearance is 9.5 mL/min/kg. Also, in [2], the exposure (AUC) was found to be 3.8 µM·h. Also, the Vd in [3] amounted to 2.2 L/kg. In [4], this molecule returned an MRT of 3.9 h. This molecule showed a bioavailability in [5] of 48%.

In turn, `Cc1nc(N)c2c(-c3ccc4c(c3)CCN4C(=O)Cc3cc(F)cc(C(F)(F)F)c3)cn(C)c2n1` gave a clearance in series [1] of 1.67 mL/min/kg. The same molecule gave an area under the curve (AUC) in [2] of 23.6 µM·h. Moreover, the Vd in series [3] is 1.2 L/kg. Moreover, the mean residence time (MRT) in series [4] stood at 11.9 h. The molecule also yielded a bioavailability in [5] of 98%.

With `CNc1ncc2cc(-c3cc(C(=O)c4c(-c5ccccc5)n(C)n(-c5ccccc5)c4=O)ccc3C)ccc2n1`, the microsomal CLint in series [10] stood at 497 µL/min/mg.

In the case of `CNc1ncc2cc(-c3cc(C(=O)c4c(-c5ccccc5)n(C)n(-c5ccccc5)c4=O)ccc3Cl)ccc2n1`, the intrinsic clearance (microsomal CLint) in series [10] was determined as 167 µL/min/mg.

In series [1], `Cc1ccc(C(=O)c2c(-c3ccccc3)n(C)n(-c3ccccc3)c2=O)c(N)c1-c1ccc2nc(C(F)F)sc2c1` showed a clearance of 15.7 mL/min/kg. In addition, the AUC in series [2] amounted to 3.4 µM·h. Besides, the Vd in series [3] was found to be 5 L/kg. The mean residence time MRT in series [4] was 5.3 h. In [5], the bioavailability turned out to be 76%.

In series [1], `CNc1nc2ccc(-c3c(C)ccc(C(=O)c4c(-c5ccccc5)n(C)n(-c5ccccc5)c4=O)c3N)cc2s1` had a clearance of 10.7 mL/min/kg. The area under the curve (AUC) in series [2] was 2.5 µM·h. Also, in series [3], the Vd is 2 L/kg. In series [4], the MRT is 3.1 h. In [5], this molecule yielded a bioavailability of 35%.

Molecule `Cc1nc2ccc(-c3c(C)ccc(C(=O)c4c(-c5ccccc5)n(C)n(-c5ccccc5)c4=O)c3N)cc2s1` had a clearance in series [1] of 23.3 mL/min/kg. This molecule yielded an AUC in [2] of 0.1 µM·h. The Vd in series [3] came to 3.1 L/kg. The MRT in [4] was found to be 2.2 h. Besides, in [5], the bioavailability worked out at 3%.

`Cc1ncc2cc(-c3c(C)ccc(C(=O)c4c(-c5ccccc5)n(C)n(-c5ccccc5)c4=O)c3N)ccc2n1` gave a clearance in series [1] of 36.7 mL/min/kg. Further, the AUC in series [2] was 1.2 µM·h. Also, in series [3], the Vd was 2.6 L/kg. The mean residence time MRT in [4] stood at 1.4 h. The same molecule had a bioavailability in series [5] of 69%.

For the molecule `Cc1ccc(C(=O)c2c(-c3ccccc3)n(C)n(-c3ccccc3)c2=O)c(N)c1-c1ccc2nc(C(F)(F)F)sc2c1`, the clearance in [1] was 12.5 mL/min/kg. Besides, the exposure (AUC) in [2] was 3.2 µM·h. Besides, the Vd in [3] stood at 8.1 L/kg. In series [4], the MRT came out at 10.8 h. In series [5], this molecule yielded a bioavailability of 83%.

On to `Cc1ccc2cc(-c3c(C)ccc(C(=O)c4c(-c5ccccc5)n(C)n(-c5ccccc5)c4=O)c3N)ccc2n1`, for which the clearance in series [1] was 26.7 mL/min/kg. The AUC in [2] came out at 1.4 µM·h; in series [13], 8.8 µM·h. Moreover, the Vd in series [3] amounted to 3.6 L/kg. Further, the mean residence time (MRT) in series [4] was 2.3 h; in the series with Mus musculus [12], 5 h. In the series with Mus musculus [11], this molecule yielded a distribution volume (Vdss) of 1.2 L/kg. Besides, the bioavailability was 55% in [5] and 46% in [14].

The values above are taken from ChEMBL document CHEMBL3407336, “Discovery of 1H-pyrazol-3(2H)-ones as potent and selective inhibitors of protein kinase R-like endoplasmic reticulum kinase (PERK)” (J Med Chem, 2015).
